Data: ChEMBL document CHEMBL1156088, “Synthesis and biological activity of novel oxazolidinones” (2009)
≈ marks a conversion by molar mass, not a printed value.

Columns and labels:
Format in all cases: functional
Streptococcus pyogenes = assay: Antibacterial activity against Streptococcus pyogenes ATCC 19615 by NCCLS method
Method in brief: (§1)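 In vitro MIC determination by the NCCLS method against a panel of gram-positive bacteria. Two oxazolidinone reference standards were tested alongside.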

Staphylococcus aureus [1] = assay: Antibacterial activity against Staphylococcus aureus ATCC 25923 by NCCLS method; method in brief: as §1
Staphylococcus aureus [2] = assay: Antibacterial activity against Staphylococcus aureus 15187 by NCCLS method; method in brief: as §1
Staphylococcus aureus [3] = assay: Antibacterial activity against methicillin-resistant Staphylococcus aureus 33 by NCCLS method
Method in brief: (§2)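 In vitro MIC determined by the NCCLS method against a panel of gram-positive bacteria. Ranbezolid and linezolid were run alongside as reference standards.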

Staphylococcus aureus [4] = assay: Antibacterial activity against methicillin-resistant Staphylococcus aureus 562 by NCCLS method; method in brief: as §2
Enterococcus faecium = assay: Antibacterial activity against vancomycin-resistant Enterococcus faecium 6A by NCCLS method; method in brief: as §2
Streptococcus pneumoniae = assay: Antibacterial activity against Streptococcus pneumoniae ATCC 6303 by NCCLS method; method in brief: as §1
Enterococcus faecalis = assay: Antibacterial activity against Enterococcus faecalis ATCC 29212 by NCCLS method; method in brief: as §1

| SMILES | MIC (Streptococcus pyogenes) [µg/mL] | MIC (Staphylococcus aureus [1]) [µg/mL] | MIC (Staphylococcus aureus [2]) [µg/mL] | MIC (Staphylococcus aureus [3]) [µg/mL] | MIC (Staphylococcus aureus [4]) [µg/mL] | MIC (Enterococcus faecium) [µg/mL] | MIC (Streptococcus pneumoniae) [µg/mL] | MIC (Enterococcus faecalis) [µg/mL] |
| --- | --- | --- | --- | --- | --- | --- | --- | --- |
| CN(C)C(=S)NC[C@H]1CN(c2ccc(N3CCN(Cc4ccc([N+](=O)[O-])o4)CC3)c(F)c2)C(=O)O1 | > 16 | > 16 | > 16 | > 16 | > 16 | > 16 | > 16 | > 16 |
| NC(=S)NC[C@H]1CN(c2ccc(N3CCN(Cc4ccc([N+](=O)[O-])o4)CC3)c(F)c2)C(=O)O1 | 0.25 (≈ 0.522 µM) | 1 (≈ 2.09 µM) | 1 (≈ 2.09 µM) | 1 (≈ 2.09 µM) | 1 (≈ 2.09 µM) | 1 (≈ 2.09 µM) | < 0.06 | 0.5 (≈ 1.04 µM) |
| O=C(NC[C@H]1CN(c2ccc(N3CCN(Cc4ccc([N+](=O)[O-])o4)CC3)c(F)c2)C(=O)O1)c1ccc([N+](=O)[O-])o1 | > 8 | 8 (≈ 14.3 µM) | 2 (≈ 3.58 µM) | 2 (≈ 3.58 µM) | 1 (≈ 1.79 µM) | > 8 | 8 (≈ 14.3 µM) | 4 (≈ 7.16 µM) |
| CSC(=S)NC[C@H]1CN(c2ccc(N3CCN(Cc4ccc([N+](=O)[O-])o4)CC3)c(F)c2)C(=O)O1 | > 16 | > 16 | > 16 | > 16 | > 16 | > 16 | > 16 | > 16 |
| O=C1O[C@@H](CO)CN1c1ccc(N2CCN(Cc3ccc([N+](=O)[O-])o3)CC2)c(F)c1 | > 16 | > 16 | > 16 | > 16 | > 16 | > 16 | > 16 | > 16 |
| O=C(NC[C@H]1CN(c2ccc(N3CCN(Cc4ccc([N+](=O)[O-])o4)CC3)c(F)c2)C(=O)O1)c1ccc(Br)o1 | > 16 | > 16 | > 16 | > 16 | > 16 | > 16 | > 16 | > 16 |
| O=C1O[C@@H](COc2ccon2)CN1c1ccc(N2CCN(Cc3ccc([N+](=O)[O-])o3)CC2)c(F)c1 | > 16 | > 16 | > 16 | > 16 | > 16 | > 16 | > 16 | > 16 |
| O=C(NC[C@H]1CN(c2ccc(N3CCN(Cc4ccc([N+](=O)[O-])o4)CC3)c(F)c2)C(=O)O1)C(F)F | 0.5 (≈ 1.01 µM) | 2 (≈ 4.02 µM) | 1 (≈ 2.01 µM) | 2 (≈ 4.02 µM) | 2 (≈ 4.02 µM) | 2 (≈ 4.02 µM) | 0.5 (≈ 1.01 µM) | 2 (≈ 4.02 µM) |
| COCC(=O)NC[C@H]1CN(c2ccc(N3CCN(Cc4ccc([N+](=O)[O-])o4)CC3)c(F)c2)C(=O)O1 | > 16 | > 16 | > 16 | > 16 | > 16 | > 16 | > 16 | > 16 |
| CC(=O)NC[C@H]1CN(c2ccc(N3CCOCC3)c(F)c2)C(=O)O1 [LINEZOLID] | 2 (≈ 5.93 µM) | – | – | – | – | 2 (≈ 5.93 µM) | – | – |
| COC(=S)NC[C@H]1CN(c2ccc(N3CCN(Cc4ccc([N+](=O)[O-])o4)CC3)c(F)c2)C(=O)O1 | 1 (≈ 2.03 µM) | 2 (≈ 4.05 µM) | 2 (≈ 4.05 µM) | 2 (≈ 4.05 µM) | 2 (≈ 4.05 µM) | 1 (≈ 2.03 µM) | 0.5 (≈ 1.01 µM) | 1 (≈ 2.03 µM) |
| O=C(/C=C/c1ccc(F)cc1)NC[C@H]1CN(c2ccc(N3CCN(Cc4ccc([N+](=O)[O-])o4)CC3)c(F)c2)C(=O)O1 | > 16 | > 16 | > 16 | > 16 | > 16 | > 16 | > 16 | > 16 |
| NC[C@H]1CN(c2ccc(N3CCN(Cc4ccc([N+](=O)[O-])o4)CC3)c(F)c2)C(=O)O1 | > 16 | > 16 | > 16 | > 16 | > 16 | > 16 | > 16 | > 16 |
| O=C(/C=C/c1ccccc1)NC[C@H]1CN(c2ccc(N3CCN(Cc4ccc([N+](=O)[O-])o4)CC3)c(F)c2)C(=O)O1 | > 16 | > 16 | > 16 | > 16 | > 16 | > 16 | > 16 | > 16 |
| O=C(NC[C@H]1CN(c2ccc(N3CCN(Cc4ccc([N+](=O)[O-])o4)CC3)c(F)c2)C(=O)O1)C(Cl)Cl | > 16 | > 16 | > 16 | > 16 | > 16 | > 16 | > 16 | > 16 |
| O=C1O[C@@H](CN=C=S)CN1c1ccc(N2CCN(Cc3ccc([N+](=O)[O-])o3)CC2)c(F)c1 | > 16 | > 16 | > 16 | > 16 | > 16 | > 16 | > 16 | > 16 |
| O=C(CCl)NC[C@H]1CN(c2ccc(N3CCN(Cc4ccc([N+](=O)[O-])o4)CC3)c(F)c2)C(=O)O1 | 0.5 (≈ 1.01 µM) | 2 (≈ 4.03 µM) | 2 (≈ 4.03 µM) | 2 (≈ 4.03 µM) | 2 (≈ 4.03 µM) | 2 (≈ 4.03 µM) | 0.5 (≈ 1.01 µM) | 2 (≈ 4.03 µM) |
| CCOC(=O)NC[C@H]1CN(c2ccc(N3CCN(Cc4ccc([N+](=O)[O-])o4)CC3)c(F)c2)C(=O)O1 | > 16 | > 16 | > 16 | > 16 | > 16 | > 16 | > 16 | > 16 |
| O=C(/C=C/c1ccc2c(c1)OCO2)NC[C@H]1CN(c2ccc(N3CCN(Cc4ccc([N+](=O)[O-])o4)CC3)c(F)c2)C(=O)O1 | > 16 | > 16 | > 16 | > 16 | > 16 | > 16 | > 16 | > 16 |
| O=C(CF)NC[C@H]1CN(c2ccc(N3CCN(Cc4ccc([N+](=O)[O-])o4)CC3)c(F)c2)C(=O)O1 | 0.5 (≈ 1.04 µM) | 4 (≈ 8.34 µM) | 2 (≈ 4.17 µM) | 4 (≈ 8.34 µM) | 2 (≈ 4.17 µM) | 4 (≈ 8.34 µM) | 1 (≈ 2.09 µM) | 4 (≈ 8.34 µM) |
| O=C1O[C@@H](CNc2ccon2)CN1c1ccc(N2CCN(Cc3ccc([N+](=O)[O-])o3)CC2)c(F)c1 | 1 (≈ 2.06 µM) | 2 (≈ 4.11 µM) | 2 (≈ 4.11 µM) | 2 (≈ 4.11 µM) | 2 (≈ 4.11 µM) | 2 (≈ 4.11 µM) | 1 (≈ 2.06 µM) | 2 (≈ 4.11 µM) |
| CC(=O)NC[C@H]1CN(c2ccc(N3CCN(Cc4ccc([N+](=O)[O-])o4)CC3)c(F)c2)C(=O)O1 [RANBEZOLID] | 0.125 (≈ 0.271 µM) | 1 (≈ 2.17 µM) | – | 2 (≈ 4.33 µM) | 2 (≈ 4.33 µM) | 2 (≈ 4.33 µM) | 0.125 (≈ 0.271 µM) | 2 (≈ 4.33 µM) |
| CC(=S)NC[C@H]1CN(c2ccc(N3CCN(Cc4ccc([N+](=O)[O-])o4)CC3)c(F)c2)C(=O)O1 | 0.5 (≈ 1.05 µM) | 1 (≈ 2.09 µM) | 1 (≈ 2.09 µM) | 1 (≈ 2.09 µM) | 1 (≈ 2.09 µM) | 1 (≈ 2.09 µM) | 0.25 (≈ 0.524 µM) | 1 (≈ 2.09 µM) |
| O=C(NC[C@H]1CN(c2ccc(N3CCN(Cc4ccc([N+](=O)[O-])o4)CC3)c(F)c2)C(=O)O1)c1ccc([N+](=O)[O-])s1 | > 16 | > 16 | > 16 | > 16 | > 16 | > 16 | > 16 | > 16 |
